≈ marks a conversion by molar mass, not a printed value.

By IC50 is commonly meant the point on the concentration scale where inhibition reaches its midpoint.

The target of assay [1] is T1, Human immunodeficiency virus type 1 protease (Human immunodeficiency virus 1, UniProt Q72874). Put plainly: Inhibitory activity against HIV Protease in peptide cleavage assay. The method in brief: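 HIV-1 protease substrate cleavage assay. Inhibitor was dissolved in DMSO and added to the enzyme mixture at the required concentrations. Substrate cleavage was measured by HPLC, and IC50 was calculated from the extent of cleavage.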

The next assay relates to H9. Description: Ability to inhibit HIV-1 infection in H9 human T-lymphoid cells. It counts as functional. Particulars: read-out: MIC100. The method in brief: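 HIV-1 spread in culture of H9 human T-lymphoid cells, tested at concentrations up to 12 μM. Value reported as MIC100, the minimum concentration giving 100% inhibition of viral spread.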
In assay [2] the target is T1, Human immunodeficiency virus type 1 protease. Description: Inhibitory activity against HIV protease in peptide cleavage assay. The method in brief:
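HIV-1 protease peptide-substrate cleavage assay. Inhibitor dissolved in DMSO and added to the enzyme mixture at the required concentrations. Extent of substrate cleavage determined by HPLC. IC50 calculated from cleavage extent.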

In assay [1], `CC(C)[C@H](NC(=O)[C@H](Cc1ccccc1)C[C@H](O)[C@H](Cc1ccccc1)NC(=O)OC(C)(C)C)C(N)=O` gave an IC50 of 1.1 nM.

Consider `CCC(C)[C@H](NC(=O)[C@H](Cc1ccccc1)C[C@H](O)[C@H](Cc1ccccc1)NC(=O)OC(C)(C)C)C(=O)NCCO` (some centres undefined), for which, in the assay with H9, the MIC was found to be 0.4 µM (≈ 0.228 µg/mL). Moreover, the IC50 in assay [2] turned out to be 0.46 nM.

In assay [2], `CCN(CC)CC(O)CNC(=O)[C@@H](NC(=O)[C@H](Cc1ccccc1)C[C@H](O)[C@H](Cc1ccccc1)NC(=O)OC(C)(C)C)C(C)C` (some centres undefined) came in with an IC50 of 6.3 nM.

In the case of `CN(C)CCCNC(=O)[C@@H](NC(=O)[C@H](Cc1ccccc1)C[C@H](O)[C@H](Cc1ccccc1)NC(=O)OC(C)(C)C)c1ccccc1`, the IC50 in assay [2] amounted to 26 nM. Against the preceding compound, the IC50 is about 4.1-fold higher.

As for `CC(C)(C)OC(=O)N[C@@H](Cc1ccccc1)[C@@H](O)C[C@@H](Cc1ccccc1)C(=O)N[C@H](C(N)=O)C1CCCCC1`, the IC50 in assay [1] was 5.2 nM.

For `CC(C)C[C@H](NC(=O)[C@H](Cc1ccccc1)C[C@H](O)[C@H](Cc1ccccc1)NC(=O)OC(C)(C)C)C(=O)NCc1ccccc1`, the MIC in the assay with H9 turned out to be 3 µM (≈ 1.85 µg/mL). The compound further gave an IC50 in assay [1] of 1.4 nM.

Take `CCC(C)[C@H](NC(=O)[C@H](Cc1ccccc1)C[C@H](O)[C@H](Cc1ccccc1)NC(=O)OC(C)(C)C)C(=O)NCc1ccccn1` (some centres undefined): the MIC with H9 came to 0.78 µM (≈ 0.481 µg/mL). For the same compound, the concentration for half-maximal inhibition (IC50) in assay [2] was 1.3 nM.

For the compound `CC(C)[C@H](NC(=O)[C@H](Cc1ccccc1)C[C@H](O)[C@H](Cc1ccccc1)NC(=O)OC(C)(C)C)C(=O)NCc1ccncc1`, the MIC in the assay on H9 stood at 0.4 µM (≈ 0.241 µg/mL). Besides, in assay [2], it took 0.62 nM to reach half-maximal inhibition (IC50).

Compound `CC(C)(C)OC(=O)N[C@@H](Cc1ccccc1)[C@@H](O)C[C@@H](Cc1ccccc1)C(=O)N[C@H](C(=O)NCc1ccccc1)c1ccccc1` displayed an IC50 in assay [2] of 5.8 nM.

In assay [2], `CNCCNC(=O)[C@@H](NC(=O)[C@H](Cc1ccccc1)C[C@H](O)[C@H](Cc1ccccc1)NC(=O)OC(C)(C)C)C(C)C` had an IC50 of 1.73 nM.

Turning to `CC(C)[C@H](NC(=O)[C@H](Cc1ccccc1)C[C@H](O)[C@H](Cc1ccccc1)NC(=O)OC(C)(C)C)C(=O)NCc1cccnc1`, in assay [2], the IC50 was determined as 0.69 nM. Against the preceding compound, the IC50 is about 2.5-fold lower.

In assay [2], `CC(C)[C@H](NC(=O)[C@H](Cc1ccccc1)C[C@H](O)[C@H](Cc1ccccc1)NC(=O)OC(C)(C)C)C(=O)NCc1ccccn1` showed an IC50 of 0.75 nM. This IC50 and that of the compound before are within 1.5-fold of each other.

In assay [1], `CC(C)[C@H](NC(=O)[C@H](Cc1ccccc1)C[C@H](O)[C@H](Cc1ccccc1)NC(=O)OC(C)(C)C)C(=O)NCCCN(C)C` showed an IC50 of 3.4 nM.

For the compound `CC(C)C[C@H](NC(=O)[C@H](Cc1ccccc1)C[C@H](O)[C@H](Cc1ccccc1)NC(=O)OC(C)(C)C)C(=O)NC(CO)Cc1ccccc1` (some centres undefined), in assay [2], inhibition was half-maximal at 1.5 nM (IC50).

In assay [1], `CC(C)(C)OC(=O)N[C@@H](Cc1ccccc1)[C@@H](O)C[C@@H](Cc1ccccc1)C(=O)NCC(N)=O` came in with an IC50 of 550 nM. This lies in the sub-micromolar range.

As for `CC(C)C[C@H](NC(=O)[C@H](Cc1ccccc1)C[C@H](O)[C@H](Cc1ccccc1)NC(=O)OC(C)(C)C)C(=O)NCCO`, in the assay with H9, the MIC is 3 µM (≈ 1.71 µg/mL). The midpoint of inhibition in assay [2], the IC50, lay at 2.1 nM.

`CC(C)[C@H](NC(=O)[C@H](Cc1ccccc1)C[C@H](O)[C@H](Cc1ccccc1)NC(=O)OC(C)(C)C)C(=O)NCCN` came in with an IC50 in assay [2] of 0.46 nM. This counts as sub-nanomolar.

In assay [2], `CC(C)(C)OC(=O)N[C@@H](Cc1ccccc1)[C@@H](O)C[C@@H](Cc1ccccc1)C(=O)N[C@H](C(=O)NCc1nc2ccccc2[nH]1)c1ccccc1` gave an IC50 of 0.07 nM.

On to `CCC(C)[C@H](NC(=O)[C@H](Cc1ccccc1)C[C@H](O)[C@H](Cc1ccccc1)NC(=O)OC(C)(C)C)C(N)=O` (some centres undefined), for which the MIC in the assay with H9 was found to be 3 µM (≈ 1.58 µg/mL). This compound had an IC50 in assay [1] of 2.7 nM.

Compound `CC(C)(C)OC(=O)N[C@@H](Cc1ccccc1)[C@@H](O)C[C@@H](Cc1ccccc1)C(=O)N[C@@H](Cc1ncc[nH]1)C(N)=O` displayed an IC50 in assay [2] of 770 nM.

The compound `CC(C)[C@H](NC(=O)[C@H](Cc1ccccc1)C[C@H](O)[C@H](Cc1ccccc1)NC(=O)OC(C)(C)C)C(=O)NCc1ccccc1` gave a half-inhibitory concentration (IC50) in assay [2] of 0.24 nM.

In turn, `CC(C)(C)OC(=O)N[C@@H](Cc1ccccc1)[C@@H](O)C[C@@H](Cc1ccccc1)C(=O)N[C@@H](CO)C(N)=O` showed an IC50 in assay [1] of 606 nM.

On to `CC(C)[C@H](NC(=O)[C@H](Cc1ccccc1)C[C@H](O)[C@H](Cc1ccccc1)NC(=O)OC(C)(C)C)C(=O)NCCO`, for which, in assay [2], half-maximal inhibition (IC50) required 0.44 nM.

As for `CCC(C)[C@H](NC(=O)[C@H](Cc1ccccc1)C[C@H](O)[C@H](Cc1ccccc1)NC(=O)OC(C)(C)C)C(=O)NCC(O)CO` (some centres undefined), the IC50 in assay [2] amounted to 0.15 nM. This IC50 lies about 2.9-fold lower than the previous one.

Regarding `CC[C@H](C)[C@H](NC(=O)[C@H](Cc1ccccc1)C[C@H](O)[C@H](Cc1ccccc1)NC(=O)OC(C)(C)C)C(=O)NC(=O)C(N)Cc1ccccc1` (some centres undefined), inhibition in assay [1] was half-maximal at 0.25 nM (IC50).

In assay [2], `CC(C)[C@H](NC(=O)[C@H](Cc1ccccc1)C[C@H](O)[C@H](Cc1ccccc1)NC(=O)OC(C)(C)C)C(=O)NCCCN1CCOCC1` yielded an IC50 of 2.9 nM. That is a single-digit nanomolar value.

The compound `CC(C)(C)OC(=O)N[C@@H](Cc1ccccc1)[C@@H](O)C[C@@H](Cc1ccccc1)C(=O)N[C@@H](Cc1ccccc1)C(N)=O` returned an IC50 in assay [1] of 29 nM. That is a double-digit nanomolar value.

For `C[C@H](NC(=O)[C@H](Cc1ccccc1)C[C@H](O)[C@H](Cc1ccccc1)NC(=O)OC(C)(C)C)C(N)=O`, in the assay with H9, the MIC was determined as 6 µM (≈ 2.9 µg/mL). Moreover, the IC50 in assay [1] amounted to 7 nM.

As to `CC(C)(C)OC(=O)N[C@@H](Cc1ccccc1)[C@@H](O)C[C@@H](Cc1ccccc1)C(=O)N[C@@H](CC1CCCCC1)C(N)=O`, half-maximal inhibition in assay [1] (IC50) required 64 nM. In other words, the double-digit nanomolar range.

`CC(C)[C@H](NC(=O)[C@H](Cc1ccccc1)C[C@H](O)[C@H](Cc1ccccc1)NC(=O)OC(C)(C)C)C(=O)NCC(O)CO` (some centres undefined): the MIC in the assay on H9 turned out to be 1.5 µM (≈ 0.879 µg/mL). Further, half-maximal inhibition in assay [2] (IC50) was put at 0.05 nM.

In the case of `CC(C)(C)OC(=O)N[C@@H](Cc1ccccc1)[C@@H](O)C[C@@H](Cc1ccccc1)C(=O)N[C@H](C(N)=O)c1ccccc1`, the MIC in the assay on H9 is 1.5 µM (≈ 0.819 µg/mL). Half-maximal inhibition in assay [1] (IC50) was put at 0.9 nM.

Regarding `CC[C@H](C)[C@H](NC(=O)[C@H](Cc1ccccc1)C[C@H](O)[C@H](Cc1ccccc1)NC(=O)OC(C)(C)C)C(=O)NCc1nc2ccccc2[nH]1`, the MIC in the assay on H9 was determined as 0.2 µM (≈ 0.131 µg/mL). The IC50 in assay [2] worked out at 0.06 nM.

Regarding `CCC(C)[C@H](NC(=O)[C@H](Cc1ccccc1)C[C@H](O)[C@H](Cc1ccccc1)NC(=O)OC(C)(C)C)C(=O)NCc1ncc[nH]1` (some centres undefined), it took 0.88 nM to reach half-maximal inhibition in assay [2] (IC50).

In assay [2], `CCC(C)[C@H](NC(=O)[C@H](Cc1ccccc1)C[C@H](O)[C@H](Cc1ccccc1)NC(=O)OC(C)(C)C)C(=O)NCCN(C)C` (some centres undefined) displayed an IC50 of 7.1 nM.

Turning to `CC(C)C[C@H](NC(=O)[C@H](Cc1ccccc1)C[C@H](O)[C@H](Cc1ccccc1)NC(=O)OC(C)(C)C)C(=O)NCCCN(C)C`, in assay [2], 23 nM corresponded to half-maximal inhibition (IC50).

Regarding `CC(C)C[C@@H](NC(=O)[C@H](Cc1ccccc1)C[C@H](O)[C@H](Cc1ccccc1)NC(=O)OC(C)(C)C)C(N)=O`, the IC50 in assay [1] is 3100 nM.

With `CC(C)C[C@H](NC(=O)[C@H](Cc1ccccc1)C[C@H](O)[C@H](Cc1ccccc1)NC(=O)OC(C)(C)C)C(N)=O`, the IC50 in assay [1] turned out to be 10 nM.

`CC(C)(C)OC(=O)N[C@@H](Cc1ccccc1)[C@@H](O)C[C@@H](Cc1ccccc1)C(=O)N[C@@H](Cc1cc2ccccc2[nH]1)C(N)=O` yielded an IC50 in assay [2] of 60 nM.

For the compound `CC(C)C[C@H](NC(=O)[C@H](Cc1ccccc1)C[C@H](O)[C@H](Cc1ccccc1)NC(=O)OC(C)(C)C)C(=O)NCCc1ccccc1`, in assay [2], the IC50 is 15 nM.

In the case of `CCC(C)[C@H](NC(=O)[C@H](Cc1ccccc1)C[C@H](O)[C@H](Cc1ccccc1)NC(=O)OC(C)(C)C)C(=O)NCc1ccccc1` (some centres undefined), the MIC in the assay with H9 turned out to be 1.5 µM (≈ 0.924 µg/mL). The compound also showed an IC50 in assay [1] of 0.71 nM.

As for `CC(C)[C@H](NC(=O)[C@H](Cc1ccccc1)C[C@H](O)[C@H](Cc1ccccc1)NC(=O)OC(C)(C)C)C(=O)NCC(O)CN1CCOCC1` (some centres undefined), the IC50 in assay [2] came out at 0.88 nM.

`CCC(C)[C@H](NC(=O)[C@H](Cc1ccccc1)C[C@H](O)[C@H](Cc1ccccc1)NC(=O)OC(C)(C)C)C(=O)NCCCN(C)C` (some centres undefined): the IC50 in assay [2] is 7.9 nM. Against the preceding compound, the IC50 is about 9-fold higher.

The compound `CC(C)[C@H](NC(=O)[C@H](Cc1ccccc1)C[C@H](O)[C@H](Cc1ccccc1)NC(=O)OC(C)(C)C)C(=O)NCc1nc2ccccc2[nH]1` had an IC50 in assay [2] of 0.2 nM. This IC50 lies about 40-fold lower than the previous one.

(Values after ChEMBL document CHEMBL1125211, “Design and synthesis of HIV protease inhibitors. Variations of the carboxy terminus of the HIV protease inhibitor L-682,679” (J Med Chem, 1991).)
